Calls of active or inactive are those of the source. No cut-off for these calls is given here.
Columns and labels:
Liver = experiment: Drug metabolism in human liver microsomes assessed as 1-(7-methyl-5-(1-methyl-5-(5-(trifluoromethyl)pyridin-2-yl)-1H-pyrazol-4-yl)imidazo[1,5-f][1,2,4]triazin-4-yl)azetidin-3-ol formation at 1 to 50 uM after 1 hr by LC-MS/MS analysis; format: ADME, microsome
How it was run: (§1)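 Rat, dog or human liver microsomes or hepatocytes (P450 0.35–0.5 µM final) incubated with compound at 1, 10 or 50 µM in 100 mM phosphate buffer with 1 mM NADP regenerating system, 37°C for 1 h; quenched with 4 volumes acetonitrile, centrifuged, supernatant evaporated, reconstituted in 5% aqueous acetonitrile and analysed by reversed-phase LC.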

[1] = AUC (0 to infinity) in Wistar Han rat at 1 mg/kg, iv by LC-MS/MS analysis; format: ADME, organism-based; design: dose 1 mg/kg, time infinity, route intravenous; details: in vivo
How it was run: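 Male Wistar-Han rats received a single IV dose as a solution in 20% (w/v) sulfobutylether-β-cyclodextrin with hydrochloric acid. Blood was drawn by carotid artery cannula into K2EDTA at set times from 2 min to 24 h. Plasma was acetonitrile-precipitated with internal standard and run by positive-ESI LC-MS/MS against standards of 0.61–625 ng/mL. AUC was extrapolated from time 0 to infinity.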

[2] = AUC (0 to infinity) in beagle dog at 5 mg/kg, po administered via gavage by LC-MS/MS analysis; format: ADME, organism-based, Canis lupus familiaris; design: dose 5 mg/kg, route oral, time infinity; details: in vivo
Rattus norvegicus [3] = experiment: Reversal of ketamine-induced working memory deficit in Long Evans rat assessed as unbound brain concentration required to show effect at 0.32 mg/kg, sc by radial arm maze assay; format: functional, organism-based
How it was run: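 Rats trained in a radial arm maze working-memory task, with deficit induced by ketamine. Compound dosed sc; errors compared with vehicle + ketamine. N = 20–23 per group, Hochberg test. Cbu at the tested doses estimated from satellite pharmacokinetic animals.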

Cytochrome P450 2B6 = biological target: T1, Cytochrome P450 2B6 (Homo sapiens, UniProt P20813); experiment: Inhibition of recombinant human CYP2B6; format: ADME; details: recombinant enzyme
T1 sequence (P20813 whole entry): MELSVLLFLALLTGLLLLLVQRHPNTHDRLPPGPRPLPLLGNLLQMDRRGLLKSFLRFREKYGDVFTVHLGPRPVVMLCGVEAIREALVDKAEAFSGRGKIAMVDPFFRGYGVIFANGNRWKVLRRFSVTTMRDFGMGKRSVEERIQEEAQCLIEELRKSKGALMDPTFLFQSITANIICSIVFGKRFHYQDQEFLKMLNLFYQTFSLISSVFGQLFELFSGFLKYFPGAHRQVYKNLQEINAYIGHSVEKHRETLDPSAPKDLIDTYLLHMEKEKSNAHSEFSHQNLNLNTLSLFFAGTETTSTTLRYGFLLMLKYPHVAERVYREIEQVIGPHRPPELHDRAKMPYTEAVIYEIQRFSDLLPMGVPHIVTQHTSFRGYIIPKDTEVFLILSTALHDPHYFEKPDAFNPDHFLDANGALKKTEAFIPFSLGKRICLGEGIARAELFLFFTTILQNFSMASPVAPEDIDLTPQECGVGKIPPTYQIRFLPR

Mus musculus [4] = species on record: Mus musculus; experiment: Effect on cAMP level in CD-1 mouse brain striatum by immunoassay; format: functional
How it was run: (§2)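 CD-1 mice dosed SC (solution in 20% SBE-β-CD with 2 molar equivalents 1N HCl, 1 mL/kg); euthanized by focused microwave irradiation of brain; cortex, striatum, hippocampus homogenized in 0.5 N HCl, centrifuged; cyclic nucleotides in supernatant by enzyme immunoassay. Unbound brain exposure from satellite animals; dose-response and time-course data combined with linear model; one-way ANOVA with Fisher's PLSD.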

[5] = Drug metabolism in human hepatocytes assessed as 1-(7-methyl-5-(1-methyl-5-(5-(trifluoromethyl)pyridin-2-yl)-1H-pyrazol-4-yl)imidazo[1,5-f][1,2,4]triazin-4-yl)azetidin-3-ol formation at 1 to 50 uM after 1 hr by LC-MS/MS analysis; format: ADME, cell-based, Hepatocyte; how it was run: as §1
[6] = Terminal half life in beagle dog at 5 mg/kg, po administered via gavage by LC-MS/MS analysis; format: ADME, organism-based, Canis lupus familiaris; details: in vivo, read-out: beta t1/2 (converted)
Rattus norvegicus [7] = experiment: Reversal of MK-801-induced disruption of low frequency cortical delta oscillation in Sprague-Dawley rat brain at 0.1 mg/kg, iv up to 55 mins by electrophysiology method; format: functional, organism-based
[8] = Ratio of unbound brain concentration to unbound plasma concentration in sc dosed CD-1 mouse; format: ADME, organism-based; details: brain and plasma, read-out: K(p,uu,brain)
How it was run: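 Compound given sc to mice, iv and/or sc to rats, po to dogs and sc to monkeys; sc doses as a solution in 20% SBE-BCD + 2 molar equiv 1N HCl. Plasma, whole brain and CSF taken at matched times from 2 min to 24 h and quantified by LC-MS/MS. Fraction unbound in plasma and brain homogenate (diluted 4-fold, dilution factor 5 applied) by 6 h equilibrium dialysis against phosphate buffer at 37°C.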

Mus musculus [9] = species on record: Mus musculus; experiment: Increase in cGMP level in CD-1 mouse brain striatum assessed per nM of unbound brain concentration by immunoassay; format: functional
How it was run: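 CD-1 mice given compound; brains fixed by focused microwave irradiation, and cortex, striatum and hippocampus dissected and homogenized in 0.5 N HCl, then centrifuged. cGMP in the supernatant measured by enzyme immunoassay. Unbound brain concentration taken from satellite animals. Dose-response and time-course data combined, and a linear Cbu–cGMP model fitted. The Cbu E50 is the projected Cbu giving a 50% rise in cGMP. Statistics by one-way ANOVA with Fisher's PLSD, p<0.05.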

Rattus norvegicus [10] = species on record: Rattus norvegicus; experiment: Toxicity in rat assessed as effect on vasculature up to 1 month by microscopic method; details: in vivo
[11] = Tmax in beagle dog at 5 mg/kg, po administered via gavage by LC-MS/MS analysis; format: ADME, organism-based, Canis lupus familiaris; details: in vivo
[12] = Drug metabolism in dog hepatocytes assessed as 3-(7-methyl-5-(1-methyl-5-(5-(trifluoromethyl)pyridin-2-yl)-1H-pyrazol-4-yl)imidazo[1,5-f][1,2,4]triazin-4-ylamino)propanoic acid formation at 1 to 50 uM after 1 hr by LC-MS/MS analysis; format: ADME, cell-based, Canis lupus familiaris, Hepatocyte; how it was run: as §1
Canis familiaris = species on record: Canis familiaris; experiment: Toxicity in dog assessed as effect on CNS up to 1 month by microscopic method; design: species or system Canis lupus familiaris; details: in vivo
Rattus norvegicus [13] = species on record: Rattus norvegicus; experiment: Toxicity in rat assessed as effect on skeletal muscle up to 1 month by microscopic method; details: in vivo
Plasma = experiment: Drug uptake in rat plasma at 5 to 250 mg/kg/day, po up to 15 days by microscopic method; format: ADME, organism-based; details: in vivo, 360 h
How it was run: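 Exploratory rat toxicity study, oral dosing at 5, 50 and 250 mg/kg/day for up to 15 days, with microscopic examination of heart and vasculature and measurement of plasma and brain exposure.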

Mus musculus [14] = species on record: Mus musculus; experiment: Increase in cGMP level in CD-1 mouse brain cortex assessed as unbound brain concentration required to show the effect by immunoassay; format: functional; how it was run: as §2
Cytochrome P450 3A = Cytochrome P450 3A (Homo sapiens, UniProt P08684+P20815+Q9HB55+P24462); experiment: Time-dependant inhibition of recombinant human CYP3A; format: ADME; details: recombinant enzyme

Drug metabolism (Liver): Metabolite_Detected
AUC(0-inf) [1]: 141 ng·h/mL
AUC(0-inf) [2]: 4120 ng·h/mL
inhibition (INH) (Cytochrome P450 2B6): Not Active
Drug metabolism [5]: Metabolite_Detected
half-life [6]: 4.1 h
Kp uu [8]: 0.51
Tmax [11]: 0.25 h
Drug metabolism [12]: Metabolite_Detected
Drug uptake (Plasma): Active
TDI (Cytochrome P450 3A): Not Active
Compound: Cc1nc(-c2cnn(C)c2-c2ccc(C(F)(F)F)cn2)c2c(N3CCC3)ncnn12 [PF-05180999]
Drug uptake(free) (Rattus norvegicus [3]): 12.5 nM
Activity (Mus musculus [4]): inactive
Activity (Rattus norvegicus [7]): Active
Activity (Mus musculus [9]): 0.51%
Activity (Rattus norvegicus [10]): Non-Toxic
Activity (Canis familiaris): Toxic
Activity (Rattus norvegicus [13]): Toxic
fEC50 (Mus musculus [14]): 79.4 nM
